A short description of data set [1]: Inhibition of neurosphere formation of human BT142 cells by CCK8 assay. Format: functional, cell-based. An outline of the steps: (§1)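 Neurosphere cultures grown serum-free at 37 °C, 5% CO2 (neurobasal medium, N2/B27, bFGF and EGF 50 ng/mL each, penicillin/streptomycin). BXD lines come from patient-tumour orthotopic xenografts; BT-142 carries endogenous IDH1 R132H and gets extra supplements (PDGF-AA, insulin, transferrin, others). 2000 cells/well were exposed to 0.002, 0.02, 0.2, 2 or 20 μM for up to 13 days. CCK-8 viability was read on days 4, 7, 10 and 13.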
In general terms: Formazan colour is commonly taken as a measure of viable cells.

The subject of data set [2] is MDCK. In words: Permeability from basolateral to apical side in MDCK cells expressing MDR1 at 10 uM incubated at 37 degC for 90 mins by LC/MS/MS method. The class given is ADME, cell-based, Canis lupus familiaris. Conditions: dog, 1.5 h. An outline of the steps: (§2)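 MDCK-MDR1 monolayers were used 3–4 days after seeding on 0.4 μm Transwell filters, only if TEER exceeded 1000 Ω·cm² before and after the run. They were preincubated 30 min in HBSS with 50 mM HEPES, pH ≈ 7.4. Donor got 10 μM compound (final, 0.1% DMSO), then 90 min at 37 °C. Both sides were sampled and quantified by LC-MS/MS SRM. Papp = dQ/dt/(A·C0).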

For data set [3], the system named is MDCK. In words: Permeability from apical to basolateral side in MDCK cells expressing MDR1 at 10 uM incubated at 37 degC for 90 mins by LC/MS/MS method. Format: ADME, cell-based, Canis lupus familiaris. Conditions: dog, 1.5 h. A digest of the protocol: as §2
A short description of data set [4]: Inhibition of neurosphere formation of […] BXD4687 cells by CCK8 assay. Format: functional, cell-based. An outline of the steps: as §1
Data set [5] can be described thus: Inhibition of neurosphere formation of human BT142 cells at 2 uM by CCK8 assay. The class given is functional. A digest of the protocol:
as §1

The nature of data set [6]: Inhibition of cell proliferation of human WI38 cells by CCK8 assay. The class given is functional, cell-based. Conditions: WI-38.
Data set [7] is described as follows: Inhibition of neurosphere formation of […] BXD3752 cells by CCK8 assay. The class given is functional, cell-based. An outline of the steps:
as §1

In data set [8] the test system is MDCK. In words: Efflux ratio, ratio of permeability from basolateral side over apical to basolateral side in MDCK cells expressing MDR1 at 10 uM incubated at 37 degC for 90 mins by LC/MS/MS method. The class given is ADME, cell-based, Canis lupus familiaris. Conditions: dog, 1.5 h. An outline of the steps:
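MDCK-MDR1 monolayers (passage 24–33, seeded at 60000 cells/cm² on Transwell filters) were used 3–4 days post-seeding if TEER stayed >1000 Ω·cm². After 30 min preincubation in HBSS/50 mM HEPES pH ≈7.4, compound was added to the donor side (10 μM initial, 0.1% DMSO) A→B or B→A, 37 °C, 90 min. LC-MS/MS SRM quantification; Papp = dQ/dt/(A·C0).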

Data set [9] can be described thus: Inhibition of neurosphere formation of human BT142 cells at 20 uM by CCK8 assay. Format: functional. An outline of the steps: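 BT-142 glioma cells (endogenous IDH1 R132H) grown as neurospheres in serum-free neurobasal/N2/B27 medium with bFGF, EGF, PDGF-AA and other supplements. 2000 cells/well treated for up to 13 days. Viability by CCK-8 at days 4, 7, 10 and 13.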

Data set [10] can be described thus: Cytotoxicity against human HT1080 cells up to 30 uM. The class given is cell-based. Conditions: ht-1080.
In data set [11] the target is Isocitrate dehydrogenase [NADP] cytoplasmic (Homo sapiens, UniProt O75874, R132H). In words: Inhibition of human IDH1 R132H mutant expressed in Escherichia coli BL21-CodonPlus assessed as reduction in NADPH consumption.
Chain of Isocitrate dehydrogenase [NADP] cytoplasmic (Homo sapiens, UniProt O75874, R132H) (O75874 2-414 R132H limits assumed): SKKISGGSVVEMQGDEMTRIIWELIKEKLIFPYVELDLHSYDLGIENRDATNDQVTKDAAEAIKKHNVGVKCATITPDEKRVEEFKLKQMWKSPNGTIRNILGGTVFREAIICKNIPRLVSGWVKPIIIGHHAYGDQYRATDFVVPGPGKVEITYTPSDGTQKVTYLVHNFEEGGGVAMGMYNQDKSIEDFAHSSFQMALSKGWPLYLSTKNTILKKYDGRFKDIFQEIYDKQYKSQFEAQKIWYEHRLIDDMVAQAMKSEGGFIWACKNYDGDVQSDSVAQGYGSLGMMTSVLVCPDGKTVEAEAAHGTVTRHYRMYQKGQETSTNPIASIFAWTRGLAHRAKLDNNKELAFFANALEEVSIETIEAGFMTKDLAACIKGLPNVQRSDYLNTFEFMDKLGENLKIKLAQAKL
Data set [12] addresses Isocitrate dehydrogenase [NADP] cytoplasmic (Homo sapiens, UniProt O75874). Put plainly: Inhibition of wild type human IDH1 expressed in Escherichia coli BL21-CodonPlus assessed as NADPH production.
A short description of data set [13]: Selectivity index, ratio of EC50 for human BXD3752 cells to EC50 for human BT142 cells.
Data set [14] is described as follows: Selectivity index, ratio of EC50 for human BXD4687 cells to EC50 for human BT142 cells.

Chain of Isocitrate dehydrogenase [NADP] cytoplasmic (Homo sapiens, UniProt O75874) (O75874 whole entry): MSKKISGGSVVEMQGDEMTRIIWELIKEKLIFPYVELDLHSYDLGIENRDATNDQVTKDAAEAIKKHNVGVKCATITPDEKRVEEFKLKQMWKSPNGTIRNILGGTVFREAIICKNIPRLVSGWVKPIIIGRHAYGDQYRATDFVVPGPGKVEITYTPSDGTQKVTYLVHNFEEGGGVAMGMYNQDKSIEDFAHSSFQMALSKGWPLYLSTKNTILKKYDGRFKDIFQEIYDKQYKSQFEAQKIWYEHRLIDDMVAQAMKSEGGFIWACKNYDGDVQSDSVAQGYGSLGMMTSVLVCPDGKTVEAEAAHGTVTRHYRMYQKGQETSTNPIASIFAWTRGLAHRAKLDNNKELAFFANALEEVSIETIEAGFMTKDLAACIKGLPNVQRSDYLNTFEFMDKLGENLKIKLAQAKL

By EC50 is commonly meant the midpoint of the concentration-response curve. A lower EC50 goes with higher potency in that assay. In general, inhibition refers to the share of the control response that was lost under treatment. The low end stands for a weak effect, the high end for a strong effect. For the compound `Cc1ccccc1C(C(=O)NC1CCCCC1)N(C(=O)Cn1ccnc1C)c1cccc(F)c1` (configuration not stated), the EC50 in data set [1] was more than 20000 nM; in data set [4] it was more than 20 µM; in [6], more than 50 µM; in [7], more than 20 µM. The permeability is 10.4 ×10⁻⁶ cm/s in [2] and 0.15 ×10⁻⁶ cm/s in data set [3]. The compound also displayed an inhibition at 2 µM in data set [5] of 40%. For the same compound, the Ratio in data set [8] came to 72.6. Further, at 20 µM the inhibition in data set [9] was 40%. Take `Cc1cc(Cc2ccccc2)n(O)c(=O)c1`: the EC50 in data set [1] was found to be 370 nM; in data set [4], 6.8 µM; in data set [7], 5.9 µM. Further, the permeability is 6.34 ×10⁻⁶ cm/s in [2] and 5.45 ×10⁻⁶ cm/s in [3]. Further, the Activity result in data set [10] was “Non-toxic”. On to `Cc1cc(Cc2ccc(O)cc2)n(O)c(=O)c1`, for which the Activity result in data set [10] is on record as “Non-toxic”. On the same count and under the same terms, the entry for `O=c1cccc(Cc2ccccc2)n1O` is “Non-toxic”; for `CC(C)c1cc(Cc2ccccc2)n(O)c(=O)c1` it is “Non-toxic”. What is called Ki is a measure of affinity in units of concentration, obtained from inhibition or displacement. As to `Cc1cc(Cc2ccccc2O)n(O)c(=O)c1`, the Ki in data set [11] was determined as 0.65 µM. The same measure, in the same setting: the figure for `O=c1ccc(CCc2ccccc2)cn1O` is more than 50 µM. The same measure, in the same setting: the figure for `O=c1ccc(CCCc2ccccc2)cn1O` is more than 50 µM; for `O=c1ccc(Oc2ccccc2)cn1O` it is 46 µM.

For `O=C(NO)c1ccc(=O)n(O)c1`, the Ki in data set [11] is more than 50 µM. `O=C(NCc1ccccc1)c1ccc(=O)n(O)c1`: the Ki in [11] is more than 50 µM. Same read-out and setting: the figure for `O=C(Cc1ccccc1)Nc1ccc(=O)n(O)c1` is more than 50 µM. With `O=c1cccc(-c2ccccc2)n1O`, the Ki in data set [11] was more than 50 µM. Turning to `CC(c1ccccc1)c1cccc(=O)n1O` (configuration not stated), the Ki in data set [11] was more than 50 µM. Still for that read-out and setting: as for `O=c1cccc(CCc2ccccc2)n1O`, the figure is 10 µM; as for `COC(=O)c1ccc(CCc2cccc(=O)n2O)cc1`, 27 µM. `O=C(NO)c1cccc(=O)n1O`: the Ki in data set [11] is 4.5 µM; in data set [12], more than 50 µM. For the compound `Cc1cc(COc2ccccc2)n(O)c(=O)c1`, the Ki in data set [11] turned out to be 0.87 µM. The same measure, in the same setting: as for `Cc1ccn(O)c(=O)c1Cc1ccccc1`, the figure is 9.5 µM; as for `COc1cccc(Cc2c(C)ccn(O)c2=O)c1`, 16.2 µM.

As for `Cc1ccn(O)c(=O)c1Cc1cccc(O)c1`, the Ki in [11] amounted to 13.6 µM. Consider `O=c1cc(O)cc(Cc2ccccc2)n1O`, for which the Ki in data set [11] turned out to be 0.38 µM. The Activity entry in data set [10] is “Non-toxic”. Consider `COc1cc(Cc2ccccc2)n(O)c(=O)c1`, for which the Ki in [11] was 5.5 µM. As to `O=c1cc(CO)cc(Cc2ccccc2)n1O`, the Ki in data set [11] is 5.6 µM. With `CC(=O)OCc1cc(Cc2ccccc2)n(O)c(=O)c1`, the inhibition constant Ki in data set [11] was found to be 4.5 µM.

On to `COc1ccc(Cc2cc(C)cc(=O)n2O)cc1`, for which, in data set [11], the Ki turned out to be 0.56 µM. Consider `COc1cccc(Cc2cc(C)cc(=O)n2O)c1`, for which the EC50 in data set [1] is 630 nM; in data set [4] it was 1.2 µM; in [6], more than 50 µM; in data set [7], 2.5 µM. Besides, the Ki in data set [11] was 0.15 µM; in data set [12] it was more than 30 µM. Besides, the values for the permeability in [2] and in [3] were 8.88 ×10⁻⁶ cm/s and 5.39 ×10⁻⁶ cm/s, respectively. Besides, the Ratio in data set [8] came to 1.7. Further, in data set [10], the Activity entry is “Non-toxic”. As for `Cc1cc(Cc2cccc(O)c2)n(O)c(=O)c1`, the EC50 is 1800 nM in data set [1], 7.5 µM in data set [4], more than 50 µM in data set [6] and 6.2 µM in data set [7]. Besides, the Ki in [11] is 0.14 µM; in [12], more than 30 µM. Further, the Activity entry in data set [10] is recorded as “Non-toxic”. Consider `COc1ccccc1Cc1cc(C)cc(=O)n1O`, for which, in [11], the Ki is 0.49 µM. Still for that read-out and setting: as for `Cc1cc(Cc2cccc(F)c2)n(O)c(=O)c1`, the figure is 2.2 µM; as for `Cc1cc(Cc2c(F)c(F)c(F)c(F)c2F)n(O)c(=O)c1`, 2.2 µM.

As to `Cc1cc(Cc2ccc(C#N)cc2)n(O)c(=O)c1`, in data set [11], the Ki worked out at 12.5 µM. Still for that read-out and setting: as for `Cc1cc(Cc2cccc(C#N)c2)n(O)c(=O)c1`, the figure is 1.6 µM. For `Cc1cc(Cc2cccc(C(=O)O)c2)n(O)c(=O)c1`, in data set [11], the inhibition constant (Ki) was more than 50 µM. The same measure, in the same setting: the figure for `Cc1cc(Cc2cccc(C(N)=O)c2)n(O)c(=O)c1` is 8.5 µM. For `Cc1cc(Cc2ccc(C(F)(F)F)cc2)n(O)c(=O)c1`, the Ki in [11] worked out at 3.2 µM. Still for that read-out and setting: as for `Cc1cc(C)cc(Cc2cc(C)cc(=O)n2O)c1`, the figure is 3.1 µM; as for `Cc1cc(Cc2ccsc2)n(O)c(=O)c1`, 0.95 µM. Still for that read-out and setting: as for `Cc1cc(Cc2cccc(-c3ccccc3)c2)n(O)c(=O)c1`, the figure is 0.6 µM; as for `Cc1cc(Cc2ccc(Oc3ccccc3)cc2)n(O)c(=O)c1`, 0.75 µM. Still for that read-out and setting: the figure for `Cc1cc(Cc2cccc3ccccc23)n(O)c(=O)c1` is 0.95 µM. For the compound `COc1ccc2c(Cc3cc(C)cc(=O)n3O)cccc2c1`, the Ki in [11] amounted to 40.5 µM.

Take `Cc1cc(Cc2cccc3cc(O)ccc23)n(O)c(=O)c1`: in [11], the Ki was 27.5 µM. Consider `Cc1cc(Cc2cc3ccccc3s2)n(O)c(=O)c1`, for which the Ki in data set [11] stood at 22.5 µM. In the case of `COc1ccc(-c2ccc(Cc3cc(C)cc(=O)n3O)cc2)cc1`, the EC50 is 260 nM in data set [1], 7.6 µM in data set [4], more than 50 µM in data set [6] and 2.8 µM in data set [7]. The Ki in data set [11] is 0.34 µM; in data set [12], 14 µM. In addition, the “Ratio EC50” value in data set [13] and in data set [14] was more than 10 in each case. For the same compound, the Activity result in [10] was “Non-toxic”.

As for `Cc1cc(Cc2ccc(-c3ccc(O)cc3)cc2)n(O)c(=O)c1`, the EC50 in [1] is 690 nM; in [4], 16 µM; in data set [6], more than 50 µM; in [7], 5.1 µM. For the same compound, the values for the Ki in data set [11] and in [12] were 0.25 µM and 15.2 µM, respectively. Also, the Activity entry in data set [10] is recorded as “Non-toxic”. For `COc1cccc(-c2ccc(Cc3cc(C)cc(=O)n3O)cc2)c1`, the Ki in data set [11] is 0.14 µM; in [12] it was 13 µM. The Activity entry in data set [10] is on record as “Non-toxic”. `Cc1cc(Cc2ccc(-c3cccc(O)c3)cc2)n(O)c(=O)c1`: the inhibition constant (Ki) in data set [11] worked out at 0.27 µM.

With `Cc1cc(Cc2cc(-c3ccccc3)cc(-c3ccccc3)c2)n(O)c(=O)c1`, the Ki in data set [11] worked out at 0.3 µM.

`Cc1cc(Cc2ccccc2)n(N)c(=O)c1`: the Ki in data set [11] worked out at 3.8 µM. Same read-out and setting: the figure for `O=c1ccc(-c2ccccc2)cn1O` [1-HYDROXY-5-PHENYLPYRIDIN-2(1H)-ONE] is 50 µM. Still for that read-out and setting: the figure for `Cc1cc(C2CCCCC2)n(O)c(=O)c1` [CICLOPIROX] is more than 50 µM; for `Cc1cc(C)n(O)c(=O)c1` [METIPIROX] it is more than 50 µM. For `Cn1nnc2c(C(N)=O)ncn2c1=O` [TEMOZOLOMIDE], the EC50 in [1] is more than 50000 nM; in [4], more than 50 µM; in data set [7], more than 50 µM.

(Values after ChEMBL document CHEMBL3351758, “Inhibition of cancer-associated mutant isocitrate dehydrogenases: synthesis, structure-activity relationship, and selective antitumor activity” (J Med Chem, 2014).)
